Screens: PubChem, several laboratories
Platelet DG rel = modulates dense granule release in human platelets | actives 0.22% (n = 300,000) | AID 1663 | human platelet-rich plasma, SFLLRN dense granule ATP release, luminescence | inhibition, %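 (compounds screened at 7.5 µM in platelet-rich plasma)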;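 active = mean replicate score, as percent of positive control, at or above 50; inconclusive = mean below 50 but at least one replicate at or above 50; inactive = mean and every replicate below 50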
SENP8 block-1 = blocks the human protease SENP8; Q96LD8; purified SENP8, Z-RLRGG-aminoluciferin cleavage, luminescence; inhibition, % at 10 µM; actives 1.2% (n = 330,000); AID 2540; in the data active = inhibition above about 50%
SENP6 inh = SENP6 protease inhibition | Q9GZR1 | Recombinant SENP6 catalytic domain, aminoluciferin luminescence | inhibition, % at 10 µM | actives 1.8% (n = 330,000);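 active = inhibition above about 50% at the single tested dose, limit read from the data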;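 note: plate controls were DMSO wells with enzyme for no effect and DMSO wells lacking enzyme for full effect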
SENP7 inh = inhibitors of human SENP7 protease; inhibition, % at 5 µM; actives 1.5% (n = 330,000); recombinant SENP7, Z-RLRGG-aminoluciferin luminescence, 40 min; AID 434973;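 active = inhibition above about 50% at the single test dose, limit read from the data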;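 note: plate controls were DMSO with enzyme for no effect and no enzyme buffer wells for full effect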
Target sequence (Q9BQF6 706-1050 limits assumed): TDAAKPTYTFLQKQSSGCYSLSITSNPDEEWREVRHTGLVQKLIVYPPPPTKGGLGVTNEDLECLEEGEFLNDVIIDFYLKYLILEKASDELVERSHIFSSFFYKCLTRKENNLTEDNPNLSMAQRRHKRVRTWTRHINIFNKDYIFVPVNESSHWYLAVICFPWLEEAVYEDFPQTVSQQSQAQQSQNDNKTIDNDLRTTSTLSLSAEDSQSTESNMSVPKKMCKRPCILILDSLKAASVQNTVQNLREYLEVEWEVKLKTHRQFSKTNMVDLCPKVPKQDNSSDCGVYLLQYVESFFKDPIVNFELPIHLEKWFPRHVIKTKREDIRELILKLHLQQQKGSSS
SENP8 block-2 = SENP8 (human) protease inhibition; Q96LD8; recombinant SENP8, Nedd8 substrate fluorescence; inhibition, % at 20 µM; actives 0.64% (n = 360,000); AID 602440; in the data active = inhibition mostly above about 40%, no sharp cut-off; inactive = mostly below about 27%
SENP1 inh = blocks the human SENP1 SUMO protease catalytic domain | Q9P0U3 | recombinant SENP1 catalytic domain, CyPet-SUMO1-YPet FRET cleavage | inhibition, % at 10 µM | actives 0.21% (n = 360,000) | AID 624204;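 active = inhibition at least 30% at 10 µM, raw YFP signal under a set limit, fluorescence ratio 0.5 to 1.5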;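 note: 0% = enzyme with DMSO and 100% = no enzyme wells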
Target sequence (Q9P0U3 419-644 limits assumed): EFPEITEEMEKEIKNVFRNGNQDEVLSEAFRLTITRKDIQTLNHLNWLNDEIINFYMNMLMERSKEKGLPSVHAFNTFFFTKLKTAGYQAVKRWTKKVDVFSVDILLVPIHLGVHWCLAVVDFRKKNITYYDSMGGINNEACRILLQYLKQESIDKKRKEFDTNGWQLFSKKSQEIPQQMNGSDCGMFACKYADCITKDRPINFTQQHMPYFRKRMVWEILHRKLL
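Assay system – human recombinant His6-tagged SENP1 catalytic domain enzyme · Input – SENP1 enzyme, 20 pM final · Buffer or medium – Tris pH 8 buffer plus EDTA, NaCl, BME, BSA, NP40, catalase · Schedule – 50 min reaction at room temperature · Technique – FRET read of cyan and yellow fluorescence · Control set – no-enzyme wells low, DMSO-plus-enzyme wells high control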
SENP8 confirm = confirmation of human SENP8 protease inhibitors; inhibition, % at 12.5 µM; actives 40% (n = 6,200); shares compounds with SENP7 inh; Recombinant SENP8, Z-RLRGG-aminoluciferin luminescence, 60 min;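 active = mean inhibition across replicates above about 50%, limit read from the data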
SENP6 confirm = human SENP6 inhibition, confirmed. shares compounds with SENP7 inh. recombinant SENP6, Z-RLRGG-aminoluciferin luminescence. inhibition, % at 12.5 µM. actives 58% (n = 6,200). AID 488915
SENP7 conf = human SENP7 inhibition, confirmed. actives 69% (n = 6,200). inhibition, % at 12.5 µM. recombinant SENP7, Z-RLRGG-aminoluciferin luminescence, 40 min. shares compounds with SENP7 inh
Casp3 select = caspase-3 inhibition (SENP selectivity assay). shares compounds with SENP7 inh. purified caspase-3, Z-DEVD-aminoluciferin luminescence, 60 min. inhibition, % at 12.5 µM. actives 60% (n = 6,200). AID 488918;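 active = mean inhibition above about 50%, limit read from the data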;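 note: plate controls were enzyme with DMSO for no effect and wells without caspase-3 for full effect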
Luc interf = interferes with luciferase luminescence in SENP counter-screen; inhibition, % at 12.5 µM; actives 39% (n = 6,200); Pre-incubated SENP8/Z-RLRGG-aminoluciferin, luciferase luminescence interference; shares compounds with SENP7 inh;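 active = mean inhibition above about 50% when retested at one dose, limit read from the data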;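 note: plate controls were DMSO wells with completed reaction for no effect and substrate without enzyme for full effect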
The depositor's hits bear a star; i = inactive; ? = inconclusive; . = no result shown. Hits are enriched below; roughly 2.6% of the tested compounds scored in any of these assays.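 Rule for the calls, unless noted: active = mean inhibition above about 50% in the one-dose retest (limit read from the data); inactive = the rest.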

SMILES | Platelet DG rel | SENP8 block-1 | SENP6 inh | SENP7 inh | SENP8 block-2 | SENP1 inh | SENP8 confirm | SENP6 confirm | SENP7 conf | Casp3 select | Luc interf
CCCOc1ccc2cc(-c3ccccn3)c(=O)oc2c1 | 44 | 96* | 98* | 101* | -402 | -88 | 81* | 85* | 101* | 88* | 38
CCCCOc1ncnc2c1[nH]c1ccc(OC)cc12 | 4 | 16 | 34 | 77* | . | . | 27 | 29 | 48 | 46 | 5
O=C(c1ccc2c(c1)OCCCO2)c1cccs1 | 11 | 30 | 54* | 50 | 10 | 1 | 52* | 50 | 82* | 66* | 63*
CCCCNc1c(-c2ccc(SC(C)CC)cc2)nc2ccccn12 (stereo unspecified) | 43 | 74* | 97* | 83* | -451 | -31 | 73* | 64* | 94* | 82* | 83*
CCC(C)COC(=O)c1ccc(C(=O)O)cc1 (stereo unspecified) | -2 | 26 | 62* | 2 | 26 | 1 | 42 | 45 | 81* | 86* | 70*
Cc1nc2ccc(-c3nc4ccccc4o3)cc2[nH]1 | 11 | 28 | 8 | 62* | -361 | 2 | 63* | 59* | 84* | 60* | 64*
COc1ccc(NC(=S)Nc2cccc3ccccc23)cc1OC | -7 | 77* | 88* | 63* | -376 | -23 | 4 | 11 | 4 | 1 | 3
O=C(Nc1cc([N+](=O)[O-])c2[nH]c(=O)c3ccccc3c2c1)C(F)(F)F | . | . | . | . | 9 | 1 | . | . | . | . | .
O=C(NCC(O)CN1CCOCC1)c1ccc([N+](=O)[O-])cc1 (stereo unspecified) | 5 | 2 | -11 | 3 | 14 | 1 | . | . | . | . | .
Cc1cccc(NC(=O)c2n[nH]c([N+](=O)[O-])c2Br)c1C | -5 | 94* | 97* | 85* | 12 | 3 | 94* | 97* | 102* | 96* | 95*
CCOc1ccc(N(CC(=O)NCc2ccc(F)cc2)C(=O)c2ccco2)cc1 | 0 | -2 | -11 | -9 | 15 | 1 | . | . | . | . | .
COc1ccc(-c2nc3ccccc3s2)cc1 | . | . | . | . | -218 | -1 | . | . | . | . | .
Cc1ccc(C(=O)/C=C/c2cn(CN3CCN(C)CC3)c3ccccc23)cc1 | 1 | -11 | 12 | -4 | -279 | -23 | . | . | . | . | .
OC/C(Br)=C(\Br)CO | . | 3 | 8 | -9 | 13 | -1 | . | . | . | . | .
N#Cc1cc[n+](CC(=O)c2ccc(NC(=O)c3ccccc3)cc2)cc1 | 5 | -4 | 23 | 11 | -76 | -41 | . | . | . | . | .
COc1ccc2nc(NC(=O)Cc3cccs3)sc2c1 | 2 | 5 | 2 | 11 | 17 | -16 | . | . | . | . | .
COc1ccc2c(=O)c(-c3ccc4c(c3)OCO4)coc2c1 | 7 | 84* | 88* | 96* | 15 | 2 | 56* | 87* | 64* | 77* | 16
O=c1[nH]ncc(N/N=C\c2ccc(O)cc2O)c1Cl | 16 | 63* | 69* | 65* | -161 | 1 | 66* | 64* | 87* | 81* | 62*
CCn1ccc(C(=O)Nc2ccccc2Cl)n1 | 4 | 15 | 53* | 50* | 18 | 3 | 34 | 38 | 76* | 72* | 56*
Cc1ccc(-c2nnc(-c3ccccc3)o2)cc1Br | -2 | 28 | 59* | 75* | 4 | -3 | 20 | 19 | 24 | 41 | 9
c1ccc(SSc2ccccn2)nc1 | -2 | 5 | 13 | -3 | 32 | 1 | . | . | . | . | .
Cc1ccc(NC(=O)c2ccc([N+](=O)[O-])o2)cc1C | 15 | 61* | 76* | 87* | 16 | 1 | 81* | 80* | 94* | 79* | 80*
COc1ccc(N2CCN(C(=S)NCc3ccccc3)CC2)cc1 | 4 | 8 | -10 | 11 | 12 | 1 | . | . | . | . | .
Fc1ccccc1-c1nc(-c2ccc(Br)o2)no1 | 8 | 85* | 84* | 89* | 12 | 0 | -12 | 83* | 97* | 68* | 23
COc1ccc(S(=O)(=O)N2CCC3CC2c2cc(-c4ccc5c(c4)OCO5)ccc23)cc1 (stereo unspecified) | . | . | . | . | 9 | 3 | . | . | . | . | .
SMILES | Platelet DG rel | SENP8 block-1 | SENP6 inh | SENP7 inh | SENP8 block-2 | SENP1 inh | SENP8 confirm | SENP6 confirm | SENP7 conf | Casp3 select | Luc interf
Cc1ccn2c(c1)nc(=S)n2C(=O)c1ccccc1 | 14 | -7 | 60* | 76* | -16 | -3 | 41 | 52* | 76* | 39 | 41
CC(C)n1cc(/C=N/Nc2ccc(C(=O)O)cc2)c2ccccc21 | 3 | 80* | 82* | 61* | -286 | -8 | 90* | 89* | 96* | 61* | 55*
CCOC(=O)c1sc(=NC(=O)c2ccccc2)n(C)c1C | 8 | 34 | -30 | 54* | -192 | 0 | 18 | 14 | 15 | 12 | 4
CCOc1ccc2nc(N3C(=O)CNC3=S)sc2c1 | -4 | 20 | 39 | 26 | 1 | 1 | . | . | . | . | .
NC(=O)c1c(NC(=O)c2ccc([N+](=O)[O-])o2)sc2c1CCCC2 | -2 | -10 | -15 | -4 | -76 | 1 | . | . | . | . | .
C=CC[C@H](CC(=O)NCCO)C(=O)N[C@@H](COC(=O)[C@H](CC=C)CC(=O)OC(C)(C)C)Cc1ccccc1 | . | -2 | -4 | 4 | 7 | 1 | . | . | . | . | .
Cc1ccsc1/C=N/Nc1nc(=O)[nH]nc1C | 51* | 80* | 91* | 89* | 12 | 1 | 86* | 87* | 98* | 96* | 71*
Cc1cc(=O)[nH]c(SCCOc2ccc(OC(C)C)cc2)n1 | 2 | 91* | 94* | 89* | 7 | -2 | 91* | 95* | 100* | 95* | 58*
CCc1oc(C(=O)O)cc1CN(CC)CC | -1 | 1 | 6 | 2 | 14 | 2 | . | . | . | . | .
COc1ccc(/C=C/C(=O)c2ccccn2)cc1 | 21 | 17 | 27 | 15 | -22 | -89 | . | . | . | . | .
